# Test results from ChEMBL document CHEMBL3244375, “Hypolipidemic arylthioalkanoic acids” (J Med Chem, 1977).
# Columns and labels:
# Rattus norvegicus [1] = assay: Hypolipidemic activity in Sprague-Dawley rat assessed as reduction in serum cholesterol level at 0.125 % compound administered in diet for 14 days relative to control; format: functional; parameters: scale not given: the % may be the effect or the level left
# In short: (§1)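 Test compound mixed into feed, given ad libitum to rats for 14 days; controls received feed alone. Rats then weighed and killed by decapitation; blood collected and serum cholesterol and triglycerides measured by previously described methods. Data reported as mg% serum with SD per group, % change versus control; significance by Student's t test. Dose-response groups of eight rats.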
# Rattus norvegicus [2] = assay: Hypolipidemic activity in Sprague-Dawley rat assessed as reduction in serum triglyceride level at 0.125 % compound administered in diet for 14 days relative to control; format: functional; parameters: scale not given: the % may be the effect or the level left; in short: as §1
# Rattus norvegicus [3] = assay: Toxicity in Sprague-Dawley rat assessed as increase in liver weight at 0.125 % compound administered in diet for 14 days relative to control; format: organism-based; settings: in vivo, po, 336 h
# In short: (§2)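 Rats fed compound-containing diet ad libitum for 14 days alongside feed-only controls, eight rats per group in the dose-response study. At sacrifice by decapitation, liver removed and weighed. Change from controls scored semi-quantitatively, each + or − sign representing about a 10% change.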
# Rattus norvegicus [4] = assay: Hypolipidemic activity in Sprague-Dawley rat assessed as reduction in serum cholesterol level at 0.25 % compound administered in diet for 14 days relative to control; format: functional; parameters: scale not given: the % may be the effect or the level left; in short: as §1
# Rattus norvegicus [5] = assay: Hypolipidemic activity in Sprague-Dawley rat assessed as reduction in serum triglyceride level at 0.25 % compound administered in diet for 14 days relative to control; format: functional; parameters: scale not given: the % may be the effect or the level left; in short: as §1
# Rattus norvegicus [6] = assay: Toxicity in Sprague-Dawley rat assessed as increase in liver weight at 0.25 % compound administered in diet for 14 days relative to control; format: organism-based; settings: in vivo, po, 336 h; in short: as §2
# [7] = Retardation factor of the compound by thin layer chromatography; format: physicochemical
# Rattus norvegicus [8] = assay: Hypolipidemic activity in Sprague-Dawley rat assessed as reduction in serum cholesterol level at 0.03 % compound administered in diet for 14 days relative to control; format: functional; parameters: scale not given: the % may be the effect or the level left; in short: as §1
# [9] = Toxicity in mouse; format: organism-based; settings: in vivo
# [10] = Toxicity in rat; format: organism-based; settings: in vivo
# Rattus norvegicus [11] = assay: Hypolipidemic activity in Sprague-Dawley rat assessed as reduction in serum cholesterol level at 0.06 % compound administered in diet for 14 days relative to control; format: functional; parameters: scale not given: the % may be the effect or the level left; in short: as §1
# Rattus norvegicus [12] = assay: Hypolipidemic activity in Sprague-Dawley rat assessed as reduction in serum triglyceride level at 0.03 % compound administered in diet for 14 days relative to control; format: functional; parameters: scale not given: the % may be the effect or the level left; in short: as §1
# Rattus norvegicus [13] = assay: Hypolipidemic activity in Sprague-Dawley rat assessed as reduction in serum triglyceride level at 0.06 % compound administered in diet for 14 days relative to control; format: functional; parameters: scale not given: the % may be the effect or the level left; in short: as §1
# Rattus norvegicus [14] = assay: Toxicity in Sprague-Dawley rat assessed as mortality at 0.125 % compound administered in diet for 14 days relative to control; format: organism-based; settings: in vivo, po, 336 h
# In short: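 Compound mixed into rat feed and given ad libitum for 14 days; control groups received feed alone. At the end of the period, animals were weighed and killed by decapitation, blood was collected, and the liver was removed and weighed.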
Structure (SMILES),Activity (Rattus norvegicus [1]) [%],Activity (Rattus norvegicus [2]) [%],Activity (Rattus norvegicus [3]),Activity (Rattus norvegicus [4]) [%],Activity (Rattus norvegicus [5]) [%],further results
CC(C)(C)c1cc(OCC(=O)O)cc(C(C)(C)C)c1O,13,-50,–,–,–,–
CCCC(C)(Sc1cc(C(C)(C)C)c(O)c(C(C)(C)C)c1)C(=O)O (configuration not stated),12,-55,30%,–,–,–
CCCCC(C)(Sc1cc(C(C)(C)C)c(O)c(C(C)(C)C)c1)C(=O)O (configuration not stated),8,-66,20%,–,–,–
CCCCCC(C)(Sc1cc(C(C)(C)C)cc(C(C)(C)C)c1)C(=O)O (configuration not stated),-27,-73,20%,–,–,–
CC(Sc1cc(C(C)(C)C)c(O)c(C(C)(C)C)c1)C(=O)O (configuration not stated),–,–,–,-32,-78,Activity (Rattus norvegicus [6]): 30%
CC(C)(Sc1cc(C(C)(C)C)c(O)c(C(C)(C)C)c1)C(=O)O,–,–,–,-21,-66,Activity (Rattus norvegicus [6]): 40%
CCCCC(Sc1cc(C2CCCC2)c(O)c(C2CCCC2)c1)C(=O)O (configuration not stated),-11,-16,Non-toxic,–,–,deltaRm [7]: 0.94
CCCCC(C(=O)O)S(=O)(=O)c1cc(C(C)(C)C)c(O)c(C(C)(C)C)c1 (configuration not stated),-14,-36,20%,-17,-44,–
CCCCCC(C)(Sc1cc(C(C)(C)C)c(O)c(C(C)(C)C)c1)C(=O)O (configuration not stated),-10,-60,10%,–,–,–
CCCCC(Sc1ccc(Br)c(C)c1)C(=O)O (configuration not stated),-17,-49,20%,–,–,deltaRm [7]: 0.51
CCCCC(Sc1cc(C(C)(C)C)c(O)c(C(C)(C)C)c1)C(=O)O (racemic),-32,-66,10%,-30,-69,Activity (Rattus norvegicus [6]): 20%; Activity (Rattus norvegicus [8]): -21%; LD50 [9]: 5000 mg/kg; LD50 [10]: 7200 mg/kg; deltaRm [7]: 0.96; Activity (Rattus norvegicus [11]): -28%; Activity (Rattus norvegicus [12]): -35%; Activity (Rattus norvegicus [13]): -61%
CCCCC(C(=O)OCC)c1cc(C(C)(C)C)c(O)c(C(C)(C)C)c1 (configuration not stated),-2,-10,–,–,–,–
CCCCC(Sc1ccc(C)cc1)C(=O)O (configuration not stated),-11,-23,0%,–,–,deltaRm [7]: 0.23
CCCCC(Sc1ccc(Cl)cc1)C(=O)O (configuration not stated),-16,-41,0%,–,–,deltaRm [7]: 0.25
CCC(Sc1cc(C(C)(C)C)c(O)c(C(C)(C)C)c1)C(=O)O (configuration not stated),–,–,–,-37,-74,Activity (Rattus norvegicus [6]): 40%
CCCC(Sc1cc(C(C)(C)C)c(O)c(C(C)(C)C)c1)C(=O)OCC (configuration not stated),–,–,–,0,-54,Activity (Rattus norvegicus [6]): 0%
CCC(Oc1cc(C(C)(C)C)c(O)c(C(C)(C)C)c1)C(=O)O (configuration not stated),6,38,–,–,–,–
CCC(C)(Sc1cc(C(C)(C)C)c(O)c(C(C)(C)C)c1)C(=O)O (configuration not stated),–,–,–,-32,-80,Activity (Rattus norvegicus [6]): 40%
CCCCC(Sc1cc(C(C)(C)C)cc(C(C)(C)C)c1)C(=O)O (configuration not stated),-23,-58,20%,-20,-41,deltaRm [7]: 1.18

Structure (SMILES),Activity (Rattus norvegicus [1]) [%],Activity (Rattus norvegicus [2]) [%],Activity (Rattus norvegicus [3]),Activity (Rattus norvegicus [4]) [%],Activity (Rattus norvegicus [5]) [%],further results
CCCCCCC(C)(Sc1cc(C(C)(C)C)c(O)c(C(C)(C)C)c1)C(=O)O (configuration not stated),17,-73,10%,–,–,–
CC(C)(Sc1cc(C(C)(C)C)cc(C(C)(C)C)c1)C(=O)O,-31,-63,30%,–,–,–
CCCCCC(Sc1cc(C(C)(C)C)c(O)c(C(C)(C)C)c1)C(=O)O (configuration not stated),–,–,–,-24,-53,Activity (Rattus norvegicus [6]): 10%
CCCCC(Oc1cc(C(C)(C)C)c(O)c(C(C)(C)C)c1)C(=O)O (configuration not stated),-7,-38,20%,–,–,–
CC(C)(Sc1cc(C(C)(C)C)c(O)c(C(C)(C)C)c1)Sc1cc(C(C)(C)C)c(O)c(C(C)(C)C)c1 [PROBUCOL],–,–,–,38,-33,Activity (Rattus norvegicus [6]): 0%
CCCCC(Sc1cc(C2CCCCC2)c(O)c(C2CCCCC2)c1)C(=O)O (configuration not stated),-3,5,Non-toxic,–,–,deltaRm [7]: 1.1
CCCCC(C(=O)O)c1cc(C(C)(C)C)c(O)c(C(C)(C)C)c1 (configuration not stated),-20,-24,–,–,–,–
CCCC(C)(Sc1cc(C(C)(C)C)cc(C(C)(C)C)c1)C(=O)O (configuration not stated),-29,-80,40%,–,–,–
CCOC(=O)C(CC)Sc1cc(C(C)(C)C)c(O)c(C(C)(C)C)c1 (configuration not stated),13,-43,–,-5,-55,Activity (Rattus norvegicus [6]): 10%
CCCCCCC(C)(Sc1cc(C(C)(C)C)cc(C(C)(C)C)c1)C(=O)O (configuration not stated),-38,-68,30%,–,–,–
CC(C)(C)c1cc(SCC(=O)O)cc(C(C)(C)C)c1O,–,–,–,-16,–,–
CCCCC(Sc1ccc(OC)cc1)C(=O)O (configuration not stated),-12,-45,0%,–,–,deltaRm [7]: 0.08
CCOC(=O)C(C)(C)Sc1cc(C(C)(C)C)c(O)c(C(C)(C)C)c1,–,–,–,-23,-60,Activity (Rattus norvegicus [6]): 20%
CCCCC(Sc1ccccc1)C(=O)O (configuration not stated),-16,-37,0%,–,–,deltaRm [7]: 0
CC(Oc1cc(C(C)(C)C)c(O)c(C(C)(C)C)c1)C(=O)O (configuration not stated),–,–,–,–,–,Activity (Rattus norvegicus [14]): Toxic
CCCC(Sc1cc(C(C)(C)C)c(O)c(C(C)(C)C)c1)C(=O)O (configuration not stated),-3,-72,30%,–,–,–
CCCCC(Oc1cc(C(C)(C)C)c(O)c(C(C)(C)C)c1)C(=O)OCC (configuration not stated),-13,-28,10%,–,–,–
CCOC(=O)C(C)(C)Oc1ccc(Cl)cc1 [CLOFIBRATE],–,–,–,-28,-50,Activity (Rattus norvegicus [6]): 20%
